Experimental data published in ChEMBL document CHEMBL3286203, “Reactive oxygen species (ROS) inducible DNA cross-linking agents and their effect on cancer cells and normal lymphocytes” (J Med Chem, 2014).
The source made the active and inactive calls. The calls are words filed in the database; no cut-off is given here.

Legend:
RPMI-8226 = experiment: Cytotoxicity against human RPMI8226 cells assessed as growth inhibition at 10 uM after 48 hrs by SRB assay; format: functional, cell-based
How it was run: (§1)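 Single-dose screen run by the NCI Developmental Therapeutics Program (NCI-60). Cells were grown in RPMI 1640 with 5% fetal bovine serum and 2 mM L-glutamine. They were plated at 5000–40 000 cells/well, depending on doubling time. Each line was run in two plates and exposed to 10 μM drug for 48 h at 37 °C, 5% CO2, 100% humidity. Read-out was growth percent.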

786-0 = experiment: Cytotoxicity against human 786-0 cells assessed as growth inhibition at 10 uM after 48 hrs by SRB assay; format: functional, cell-based
How it was run: (§2)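 NCI DTP 60-cell-line screen run at the NCI. Cells were grown in RPMI 1640 with 5% FBS and 2 mM L-glutamine. They were seeded at 5000–40 000 cells/well depending on doubling time and grown in two plates per line. Each was exposed to a single 10 μM dose for 48 h at 37 °C, 5% CO2, 95% air, 100% humidity. Read-out was percent growth.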

IGROV-1 = experiment: Cytotoxicity against human IGROV1 cells assessed as growth inhibition at 10 uM after 48 hrs by SRB assay; format: functional, cell-based; how it was run: as §2
CCRF-CEM = experiment: Cytotoxicity against human CCRF-CEM cells assessed as growth inhibition at 10 uM after 48 hrs by SRB assay; format: functional, cell-based; how it was run: as §2
HL-60(TB) = experiment: Cytotoxicity against human HL-60(TB) cells assessed as growth inhibition at 10 uM after 48 hrs by SRB assay; format: functional, cell-based; how it was run: as §2
U-251 = experiment: Cytotoxicity against human U251 cells assessed as growth inhibition at 10 uM after 48 hrs by SRB assay; format: functional, cell-based
How it was run: (§3)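 NCI-60 DTP human tumour line screen. Cells grown in RPMI 1640 with 5% fetal bovine serum and 2 mM L-glutamine, plated at 5000–40 000 cells/well according to doubling time. Single dose of 10 μM for 48 h at 37 °C, 5% CO2, 95% air, 100% humidity, two plates per line. Read-out is growth percent.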

UO-31 = experiment: Cytotoxicity against human UO31 cells assessed as growth inhibition at 10 uM after 48 hrs by SRB assay; format: functional, cell-based; how it was run: as §3
NCI-H226 = experiment: Cytotoxicity against human NCI-H226 cells assessed as growth inhibition at 10 uM after 48 hrs by SRB assay; format: functional, cell-based; how it was run: as §1
SK-MEL-28 = experiment: Cytotoxicity against human SK-MEL-28 cells assessed as growth inhibition at 10 uM after 48 hrs by SRB assay; format: functional, cell-based; how it was run: as §1
SW-620 = experiment: Cytotoxicity against human SW620 cells assessed as growth inhibition at 10 uM after 48 hrs by SRB assay; format: functional, cell-based; how it was run: as §3
HCC 2998 = experiment: Cytotoxicity against human HCC2998 cells assessed as growth inhibition at 10 uM after 48 hrs by SRB assay; format: functional, cell-based; how it was run: as §2
RXF 393 = experiment: Cytotoxicity against human RXF393 cells assessed as growth inhibition at 10 uM after 48 hrs by SRB assay; format: functional, cell-based; how it was run: as §1
PC-3 = experiment: Cytotoxicity against human PC3 cells assessed as growth inhibition at 10 uM after 48 hrs by SRB assay; format: functional, cell-based; how it was run: as §1
SK-MEL-5 = experiment: Cytotoxicity against human SK-MEL-5 cells assessed as growth inhibition at 10 uM after 48 hrs by SRB assay; format: functional, cell-based; how it was run: as §1
SNB-19 = experiment: Cytotoxicity against human SNB19 cells assessed as growth inhibition at 10 uM after 48 hrs by SRB assay; format: functional, cell-based; how it was run: as §3
MDA-MB-231 = experiment: Cytotoxicity against human MDA-MB-231 cells assessed as growth inhibition at 10 uM after 48 hrs by SRB assay; format: functional, cell-based; how it was run: as §1
[1] = Induction of [32P]-labeled 49-mer oligonucleotide duplex DNA 12 with GNC sequence at terminus (unknown origin) interstrand cross-linking at 1 mM after 16 hrs by PAGE in presence of H2O2
How it was run: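 32P-labelled 12a (1.0 μM) annealed with 1.5 equiv of 12b in 10 mM potassium phosphate pH 7 / 100 mM NaCl (65 °C for 3 min, then slow cooling). Duplex incubated with compound (final 1 μM–5 mM), with or without H2O2, in NaCl and potassium phosphate pH 8 at room temperature for 16 h. Quenched in formamide; 20% denaturing PAGE.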

MDA-MB-468 = experiment: Cytotoxicity against human MDA-MB-468 cells assessed as growth inhibition at 10 uM after 48 hrs by SRB assay; format: functional, cell-based; how it was run: as §1
OVCAR-5 = experiment: Cytotoxicity against human OVCAR5 cells assessed as growth inhibition at 10 uM after 48 hrs by SRB assay; format: functional, cell-based; how it was run: as §1
SF-295 = experiment: Cytotoxicity against human SF295 cells assessed as growth inhibition at 10 uM after 48 hrs by SRB assay; format: functional, cell-based; how it was run: as §1
MCF7 = experiment: Cytotoxicity against human MCF7 cells assessed as growth inhibition at 10 uM after 48 hrs by SRB assay; format: functional, cell-based; how it was run: as §1
NCI-H23 = experiment: Cytotoxicity against human NCI-H23 cells assessed as growth inhibition at 10 uM after 48 hrs by SRB assay; format: functional, cell-based; how it was run: as §1
SF-539 = experiment: Cytotoxicity against human SF539 cells assessed as growth inhibition at 10 uM after 48 hrs by SRB assay; format: functional, cell-based; how it was run: as §1
HOP-92 = experiment: Cytotoxicity against human HOP92 cells assessed as growth inhibition at 10 uM after 48 hrs by SRB assay; format: functional, cell-based; how it was run: as §2
NCI-H322M = experiment: Cytotoxicity against human NCI-H322M cells assessed as growth inhibition at 10 uM after 48 hrs by SRB assay; format: functional, cell-based; how it was run: as §1
A498 = experiment: Cytotoxicity against human A498 cells assessed as growth inhibition at 10 uM after 48 hrs by SRB assay; format: functional, cell-based; how it was run: as §2
UACC-62 = experiment: Cytotoxicity against human UACC62 cells assessed as growth inhibition at 10 uM after 48 hrs by SRB assay; format: functional, cell-based; how it was run: as §3
ACHN = experiment: Cytotoxicity against human ACHN cells assessed as growth inhibition at 10 uM after 48 hrs by SRB assay; format: functional, cell-based; how it was run: as §2
NCI-H460 = experiment: Cytotoxicity against human NCI-H460 cells assessed as growth inhibition at 10 uM after 48 hrs by SRB assay; format: functional, cell-based; how it was run: as §1
LOX IMVI = experiment: Cytotoxicity against human LOXIMVI cells assessed as growth inhibition at 10 uM after 48 hrs by SRB assay; format: functional, cell-based; how it was run: as §2
EKVX = experiment: Cytotoxicity against human EKVX cells assessed as growth inhibition at 10 uM after 48 hrs by SRB assay; format: functional, cell-based; how it was run: as §2
NCI-H522 = experiment: Cytotoxicity against human NCI-H522 cells assessed as growth inhibition at 10 uM after 48 hrs by SRB assay; format: functional, cell-based; how it was run: as §1
HOP-62 = experiment: Cytotoxicity against human HOP62 cells assessed as growth inhibition at 10 uM after 48 hrs by SRB assay; format: functional, cell-based; how it was run: as §2
MOLT-4 = experiment: Cytotoxicity against human MOLT4 cells assessed as growth inhibition at 10 uM after 48 hrs by SRB assay; format: functional, cell-based; how it was run: as §1
CAKI-1 = experiment: Cytotoxicity against human Caki1 cells assessed as growth inhibition at 10 uM after 48 hrs by SRB assay; format: functional, cell-based; how it was run: as §2
DU-145 = experiment: Cytotoxicity against human DU145 cells assessed as growth inhibition at 10 uM after 48 hrs by SRB assay; format: functional, cell-based; how it was run: as §2

SMILES	growth inhibition (GI) (RPMI-8226)	growth inhibition (GI) (786-0)	growth inhibition (GI) (IGROV-1)	growth inhibition (GI) (CCRF-CEM)	growth inhibition (GI) (HL-60(TB))	growth inhibition (GI) (U-251)	growth inhibition (GI) (UO-31)	growth inhibition (GI) (NCI-H226)	growth inhibition (GI) (SK-MEL-28)	growth inhibition (GI) (SW-620)	growth inhibition (GI) (HCC 2998)	growth inhibition (GI) (RXF 393)	growth inhibition (GI) (PC-3)	growth inhibition (GI) (SK-MEL-5)	growth inhibition (GI) (SNB-19)	growth inhibition (GI) (MDA-MB-231)	Activity [1]	growth inhibition (GI) (MDA-MB-468)	growth inhibition (GI) (OVCAR-5)	growth inhibition (GI) (SF-295)	other results
CC1(C)OB(c2ccc(N(CCCl)CCBr)cc2)OC1(C)C	Active	Active	Active	Active	Active	Active	Active	Active	Active	Active	Active	Active	Active	Active	Active	Active	37%	Active	Active	Active	growth inhibition (GI) (MCF7): Active; growth inhibition (GI) (NCI-H23): Active; growth inhibition (GI) (SF-539): Active; growth inhibition (GI) (HOP-92): Active; growth inhibition (GI) (NCI-H322M): Active; growth inhibition (GI) (A498): Active; growth inhibition (GI) (UACC-62): Active; growth inhibition (GI) (ACHN): Active; growth inhibition (GI) (NCI-H460): Active; growth inhibition (GI) (LOX IMVI): Active; growth inhibition (GI) (EKVX): Active; growth inhibition (GI) (NCI-H522): Active; growth inhibition (GI) (HOP-62): Active; growth inhibition (GI) (MOLT-4): Active; growth inhibition (GI) (CAKI-1): Active; growth inhibition (GI) (DU-145): Active
CC1(C)OB(c2ccc(N(CCCl)CCCl)cc2)OC1(C)C	Active	Active	Active	Active	Active	Active	Active	Active	Active	Active	Active	Active	Active	Active	Active	Active	37%	Active	Active	Active	growth inhibition (GI) (MCF7): Active; growth inhibition (GI) (NCI-H23): Active; growth inhibition (GI) (SF-539): Active; growth inhibition (GI) (HOP-92): Active; growth inhibition (GI) (NCI-H322M): Active; growth inhibition (GI) (A498): Active; growth inhibition (GI) (UACC-62): Active; growth inhibition (GI) (ACHN): Active; growth inhibition (GI) (NCI-H460): Active; growth inhibition (GI) (LOX IMVI): Active; growth inhibition (GI) (EKVX): Active; growth inhibition (GI) (NCI-H522): Active; growth inhibition (GI) (HOP-62): Active; growth inhibition (GI) (MOLT-4): Active; growth inhibition (GI) (CAKI-1): Active; growth inhibition (GI) (DU-145): Active
